Test results from ChEMBL document CHEMBL1140232, “Surprising alteration of antibacterial activity of 5"-modified neomycin against resistant bacteria” (2008).
Values after ≈ are worked out from the molar mass of the structure shown.

Experiments:
Escherichia coli [1] = assay: Antibacterial activity against Escherichia coli TG1 pSF815 plasmid encoded for AAC(6')/APH(2') after 12 to 18 hrs; type: functional
In short: (§1)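 Broth microdilution. Bacterial suspension adjusted with broth to absorbance 0.08–0.1 at 625 nm, diluted further in broth, and mixed in wells with 2-fold serial dilutions of compound. Plates incubated at 35°C for 12–18 h. MIC is the lowest concentration inhibiting growth; each determination repeated at least three times.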

Escherichia coli [2] = assay: Antibacterial activity against aminoglycoside-susceptible Escherichia coli TG1 after 12 to 18 hrs; type: functional; in short: as §1
Escherichia coli [3] = assay: Antibacterial activity against Escherichia coli TG1 pTZ19U-3 plasmid encoded for APH(3')-1 after 12 to 18 hrs; type: functional; in short: as §1
Escherichia coli [4] = assay: Antibacterial activity against aminoglycoside-susceptible Escherichia coli ATCC 25922 after 12 to 18 hrs; type: functional; in short: as §1
Enterococcus [5] = assay: Ratio of kcat to Km of Enterococcus APH(3')-3a
Enterococcus [6] = assay: Activity of Enterococcus APH(3')-3a
Escherichia coli [7] = assay: Antibacterial activity against Escherichia coli TG1 pET28a plasmid encoded for APH(3')-3a after 12 to 18 hrs; type: functional; in short: as §1
Staphylococcus aureus [8] = assay: Antibacterial activity against aminoglycoside-susceptible Staphylococcus aureus ATCC 25923 after 12 to 18 hrs; type: functional; in short: as §1
Klebsiella pneumoniae [9] = assay: Antibacterial activity against multidrug-resistant Klebsiella pneumoniae ATCC 700603 isolate after 12 to 18 hrs; type: functional
In short: (§2)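 Broth microdilution MIC. Culture diluted with broth to an absorbance of 0.08–0.1 at 625 nm. 100 μL of this was diluted into 10 mL broth and dispensed into 96-well plates. Each well received 50 μL inoculum plus 50 μL of a 2-fold compound dilution series. Plates were incubated at 35°C for 12–18 h. MIC is the lowest concentration that inhibits growth, from at least three repeats.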

Pseudomonas aeruginosa = assay: Antibacterial activity against aminoglycosides-resistant Pseudomonas aeruginosa ATCC 27853 expressing APH(3')-2b after 12 to 18 hrs; type: functional; in short: as §2
Enterococcus faecalis [10] = assay: Antibacterial activity against vancomycin-resistant Enterococcus faecalis ATCC 51299 expressing vanB, ant(6)-1, aac(6')-aph(2') resistant gene after 12 to 18 hrs; type: functional; in short: as §2
Klebsiella pneumoniae [11] = assay: Antibacterial activity against ampicillin-resistant and aminoglycosides-susceptible Klebsiella pneumoniae ATCC 13883 after 12 to 18 hrs; type: functional; in short: as §2
Enterococcus faecalis [12] = assay: Antibacterial activity against vancomycin-susceptible and aminoglycosides-resistant Enterococcus faecalis ATCC 29212 after 12 to 18 hrs; type: functional; in short: as §2
Staphylococcus aureus [13] = assay: Antibacterial activity against methicillin-resistant Staphylococcus aureus ATCC 33591 after 12 to 18 hrs; type: functional; in short: as §2

Row | Compound | MIC (Escherichia coli [1]) [µg/mL] | MIC (Escherichia coli [2]) [µg/mL] | MIC (Escherichia coli [3]) [µg/mL] | MIC (Escherichia coli [4]) [µg/mL] | kcat/Km (Enterococcus [5]) [×10⁴ /M/s] | Km (Enterococcus [6]) [µM] | Vmax (Enterococcus [6]) [µmol/min/mg] | kcat (Enterococcus [6]) [s⁻¹] | MIC (Escherichia coli [7]) [µg/mL] | MIC (Staphylococcus aureus [8]) [µg/mL] | MIC (Klebsiella pneumoniae [9]) [µg/mL] | MIC (Pseudomonas aeruginosa) [µg/mL] | MIC (Enterococcus faecalis [10]) [µg/mL] | MIC (Klebsiella pneumoniae [11]) [µg/mL] | MIC (Enterococcus faecalis [12]) [µg/mL] | MIC (Staphylococcus aureus [13]) [µg/mL]
1 | NC[C@@H]1O[C@H](O[C@H]2[C@@H](O)[C@H](O[C@@H]3[C@@H](O)[C@H](N)C[C@H](N)[C@H]3O[C@H]3O[C@H](CN)[C@@H](O)[C@H](O)[C@H]3N)O[C@@H]2CNC(=O)CCC(=O)NC[C@H]2O[C@@H](O[C@@H]3[C@@H](O)[C@H](N)C[C@H](N)[C@H]3O[C@H]3O[C@H](CN)[C@@H](O)[C@H](O)[C@H]3N)[C@H](O)[C@@H]2O[C@H]2O[C@@H](CN)[C@@H](O)[C@H](O)[C@H]2N)[C@H](N)[C@@H](O)[C@@H]1O | 16 (≈ 12.2 µM) | 8 (≈ 6.11 µM) | 500 (≈ 382 µM) | 32 (≈ 24.4 µM) | < 0.01 | > 500 | < 0.1 | < 0.05 | 64 (≈ 48.9 µM) | 2 (≈ 1.53 µM) |  |  |  |  |  | 
2 | NCC[C@H](O)C(=O)NC[C@H]1O[C@@H](O[C@@H]2[C@@H](O)[C@H](N)C[C@H](N)[C@H]2O[C@H]2O[C@H](CN)[C@@H](O)[C@H](O)[C@H]2N)[C@H](O)[C@@H]1O[C@H]1O[C@@H](CN)[C@@H](O)[C@H](O)[C@H]1N | 16 (≈ 22.4 µM) | 16 (≈ 22.4 µM) | ≥ 2000 | 8 (≈ 11.2 µM) | 0.94 | 50 | 0.93 | 0.47 | 125 (≈ 175 µM) | 1 (≈ 1.4 µM) |  |  |  |  |  | 
3 | NC[C@@H]1O[C@H](O[C@H]2[C@@H](O)[C@H](O[C@@H]3[C@@H](O)[C@H](N)C[C@H](N)[C@H]3O[C@H]3O[C@H](CN)[C@@H](O)[C@H](O)[C@H]3N)O[C@@H]2CO)[C@H](N)[C@@H](O)[C@@H]1O [FRAMYCETIN] | 4 (≈ 6.51 µM) | 4 (≈ 6.51 µM) | ≥ 2000 | 4 (≈ 6.51 µM) | 26.8 | 6 | 3.22 | 1.61 | 64 (≈ 104 µM) | 1 (≈ 1.63 µM) | 16 (≈ 26 µM) | 64 (≈ 104 µM) | ≥ 250 | 4 (≈ 6.51 µM) | 64 (≈ 104 µM) | 125 (≈ 203 µM)
4 | C[C@H](N)C(=O)NC[C@H]1O[C@@H](O[C@@H]2[C@@H](O)[C@H](N)C[C@H](N)[C@H]2O[C@H]2O[C@H](CN)[C@@H](O)[C@H](O)[C@H]2N)[C@H](O)[C@@H]1O[C@H]1O[C@@H](CN)[C@@H](O)[C@H](O)[C@H]1N | 16 (≈ 23.4 µM) | 8 (≈ 11.7 µM) | ≥ 2000 | 8 (≈ 11.7 µM) | 0.75 | 60 | 0.9 | 0.45 | 64 (≈ 93.5 µM) | 0.5 (≈ 0.73 µM) |  |  |  |  |  | 

Now from value to compound, other results behind:

Row | MIC (Escherichia coli [1]) [µg/mL] | MIC (Escherichia coli [2]) [µg/mL] | MIC (Escherichia coli [3]) [µg/mL] | MIC (Escherichia coli [4]) [µg/mL] | kcat/Km (Enterococcus [5]) [×10⁴ /M/s] | Km (Enterococcus [6]) [µM] | Vmax (Enterococcus [6]) [µmol/min/mg] | kcat (Enterococcus [6]) [s⁻¹] | MIC (Escherichia coli [7]) [µg/mL] | MIC (Staphylococcus aureus [8]) [µg/mL] | Compound | MIC (Klebsiella pneumoniae [9]) [µg/mL] | MIC (Pseudomonas aeruginosa) [µg/mL] | MIC (Enterococcus faecalis [10]) [µg/mL] | MIC (Klebsiella pneumoniae [11]) [µg/mL] | MIC (Enterococcus faecalis [12]) [µg/mL] | MIC (Staphylococcus aureus [13]) [µg/mL]
5 | 16 (≈ 20 µM) | 8 (≈ 10 µM) | ≥ 2000 | 16 (≈ 20 µM) | 0.1 | 322 | 0.57 | 0.29 | 64 (≈ 80 µM) | 2 (≈ 2.5 µM) | NC[C@@H]1O[C@H](O[C@H]2[C@@H](O)[C@H](O[C@@H]3[C@@H](O)[C@H](N)C[C@H](N)[C@H]3O[C@H]3O[C@H](CN)[C@@H](O)[C@H](O)[C@H]3N)O[C@@H]2CNC(=O)[C@@H](N)Cc2c[nH]c3ccccc23)[C@H](N)[C@@H](O)[C@@H]1O |  |  |  |  |  | 
6 | 32 (≈ 34.6 µM) | 8 (≈ 8.64 µM) | 500 (≈ 540 µM) | 32 (≈ 34.6 µM) | 0.037 | 410 | 0.3 | 0.15 | 16 (≈ 17.3 µM) | 8 (≈ 8.64 µM) | NC[C@@H]1O[C@H](O[C@H]2[C@@H](O)[C@H](O[C@@H]3[C@@H](O)[C@H](N)C[C@H](N)[C@H]3O[C@H]3O[C@H](CN)[C@@H](O)[C@H](O)[C@H]3N)O[C@@H]2Cn2cc(CNC(=O)c3cc(-c4ccccc4)nc4ccccc34)nn2)[C@H](N)[C@@H](O)[C@@H]1O |  |  |  |  |  | 
7 | 32 (≈ 38.3 µM) | 16 (≈ 19.1 µM) | ≥ 2000 | 32 (≈ 38.3 µM) | 0.13 | 160 | 0.41 | 0.21 | 125 (≈ 150 µM) | 4 (≈ 4.79 µM) | CC(=O)NCC1CN(Cc2cn(C[C@H]3O[C@@H](O[C@@H]4[C@@H](O)[C@H](N)C[C@H](N)[C@H]4O[C@H]4O[C@H](CN)[C@@H](O)[C@H](O)[C@H]4N)[C@H](O)[C@@H]3O[C@H]3O[C@@H](CN)[C@@H](O)[C@H](O)[C@H]3N)nn2)C(=O)O1 (stereo partly specified) |  |  |  |  |  | 
